target: Methionine--tRNA ligase, mitochondrial (Homo sapiens) (UniProt Q96GW9); assay: human mtMetRS tRNA charging inhibition – biochemical, radioactivity, round 1, selectivity assay for T. brucei MetRS inhibitor project, late-stage follow-up (AID 743061); settings: recombinant human mtMetRS, [3H]Met tRNA charging, at 10 µM, stronger effect = higher value;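 also: 0% = DMSO with full reaction and 100% = DMSO wells lacking tRNA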
How it was run: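 Material – recombinant human mitochondrial methionyl-tRNA synthetase (MetRS) · Input – 13 nM enzyme · Also added – 240 nM [3H]methionine with bulk E. coli tRNA acceptor · Compound dosing – 10 and 1 µM · Schedule – 15 min preincubation, 1 h reaction, room temperature · Detection – scintillation counts of TCA-precipitated charged tRNA on filters · Benchmarks – high DMSO, low without tRNA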

SMILES | inhibition [%]
Clc1ccc(OCCSCc2nc3ccccc3[nH]2)cc1 | -5.52
COc1cccc(NC(=O)C2CC(=O)n3c(nc4ccccc43)N2)c1 (centres undefined) | 9.79
COc1ccc(CCN(C(=S)Nc2ccccc2)C2CC(=O)N(c3ccc(Cl)cc3)C2=O)cc1 (centres undefined) | 61.9
COc1ccccc1NS(=O)(=O)c1cccc(NC(=O)Nc2ccccc2)c1 | 19.1
O=C(NNC(=O)c1cc(-c2ccc(Cl)c(Cl)c2)nc2ccccc12)Nc1ccccc1 | -11.2
O=C1CC(NCCc2ccccc2)C(=O)N1c1ccc(Br)cc1 (centres undefined) | 6.62
O=C(Cn1cc(C(=O)c2ccco2)c2ccccc21)Nc1cccc(C(F)(F)F)c1 | 19.7
Cc1ccc2[nH]c3nc(SCC(=O)Nc4ccc(C(F)(F)F)cc4)nnc3c2c1 | 4.54
CCN(CC)C(=O)C(=O)c1cn(CC(=O)N2CCCc3ccccc32)c2ccccc12 | -1.92
COc1ccccc1NC(=O)CSc1nnc2c(n1)[nH]c1ccc(C)cc12 | 7.39
O=C(NCc1nc2ccccc2[nH]1)C1=C[C@@H](c2ccccc2)C[C@@H](OCc2ccc(CO)cc2)O1 | 15.8
COc1ccc(CCN(C(=O)c2cccc(F)c2)C2CC(=O)N(c3ccc(Br)cc3)C2=O)cc1 (centres undefined) | 4.36
C[C@H](O)[C@@H]1C(=O)N2CCc3c([nH]c4ccccc34)[C@@H]2C[C@@H]1N(C)Cc1ccc2c(c1)OCO2 | 24.8
Cc1cccc2[nH]c(CCN(C)C(=O)c3cccc(C4CCNC4)c3)nc12 (centres undefined) | -5.77
Cc1[nH]c2ccc(Br)cc2c(=O)c1CN1CCCCCC1 | -11
CCc1ccc2[nH]c3nc(SCC(=O)NCc4cccc(OC)c4)nnc3c2c1 | 13.1
CCN(C(=O)Cn1cc(C(=O)C(=O)N2CCOCC2)c2ccccc21)c1ccccc1 | -14.2

SMILES | inhibition [%]
O=C(NCc1nc2ccccc2[nH]1)C1=C[C@@H](c2ccc3c(c2)OCO3)C[C@@H](OCCCCO)O1 | -0.58
Cc1cc2cc(C(=O)N3CCCC(c4nc5ccccc5[nH]4)C3)ccc2o1 (centres undefined) | -1.3
CN(Cc1cc(Cl)cc(Cl)c1)[C@H]1C[C@H]2c3[nH]c4ccccc4c3CCN2C(=O)[C@H]1CO | 80.3
O=C(NCc1nc2ccccc2[nH]1)C1=C[C@H](c2ccc(Br)cc2)C[C@H](OCc2ccc(CO)cc2)O1 | 17.2
O=C1[C@@H]2Cc3c([nH]c4ccccc34)C(c3cccc([N+](=O)[O-])c3)N2C(=O)CN1CCCO (some centres undefined) | 4.46
O=C(C[C@H]1C(=O)N(Cc2ccccc2)C[C@@H]1c1ccc(Br)cc1)Nc1ccc(Br)cc1 | -8.54
Cn1c(CCNC(=O)c2ccc(Cl)cc2)nc2ccccc21 | 12.5
O=C(NCc1nc2ccccc2[nH]1)C1=C[C@@H](c2ccc(Br)cc2)C[C@@H](OCc2ccc(CO)cc2)O1 | 16.7
Cc1ccc(C(=O)NCCc2nc3ccccc3[nH]2)cc1[N+](=O)[O-] | 7.36
COc1ccc(CNC(=O)CSc2nnc3c(n2)[nH]c2ccc(F)cc23)cc1 | -12
CCN(CC)C(=O)C(=O)c1cn(CC(=O)N(CC)c2ccccc2)c2ccccc12 | 9.56
O=C(Cn1cc(C(=O)C2CC2)c2ccccc21)Nc1cccc(C(F)(F)F)c1 | 11.9
CCc1ccc2c(c1)c1nnc(SCC(=O)Nc3ccc4c(c3)OCO4)nc1n2C | 5.87
O=C(CC(=O)Nc1cccc(Cl)c1)NN=Cc1ccccc1 | 9.82
CC(C)(C)[C@H]1C=C(C(=O)NCc2nc3ccccc3[nH]2)O[C@@H](OCc2ccc(CO)cc2)C1 | 10.3
O=C1CC(N(CCc2ccccc2)C(=S)Nc2ccccc2)C(=O)N1c1ccc(Br)cc1 (centres undefined) | 25.6
CC(=O)c1c[nH]c(C(=O)NCc2cccc(C(F)(F)F)c2)c1 | 43.8

Reference: PubChem BioAssay AID743061 (The Scripps Research Institute Molecular Screening Center, 2013)
